From ChEMBL document CHEMBL3272093, “Antibacterial halogenoacetyl derivatives of amino acids and simple peptides” (1977)
In brackets after ≈: the same amount, converted by molar mass. Activity calls are given as the source filed them. No cut-off for these calls is given here.

How the values were obtained:
Escherichia coli = assay: Antibacterial activity against Escherichia coli assessed as inhibition of growth after 18 hrs by broth culture method; type: functional
Outline: (§1)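 Broth dilution in 0.5 mL Sensitivity Test Broth, inoculated with 0.2 mL of a 10^-4 dilution of an 18-h broth culture. MIC read after 18-h incubation as the lowest concentration preventing growth.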

Staphylococcus aureus = assay: Antibacterial activity against Staphylococcus aureus assessed as inhibition of growth after 18 hrs by broth culture method; type: functional; outline: as §1
[1] = target: T1, D-alanyl-D-alanine carboxypeptidase DacA (Geobacillus stearothermophilus) (UniProt Q05523); assay: Inhibition of Bacillus stearothermophilus DD-carboxypeptidase using UDP-N-acetylmuramyl-L-alanyl-meso-diaminopimeloyl-D-alanyl-D-alanine as substrate at 10 to 100 ug/ml
T1 sequence (whole entry): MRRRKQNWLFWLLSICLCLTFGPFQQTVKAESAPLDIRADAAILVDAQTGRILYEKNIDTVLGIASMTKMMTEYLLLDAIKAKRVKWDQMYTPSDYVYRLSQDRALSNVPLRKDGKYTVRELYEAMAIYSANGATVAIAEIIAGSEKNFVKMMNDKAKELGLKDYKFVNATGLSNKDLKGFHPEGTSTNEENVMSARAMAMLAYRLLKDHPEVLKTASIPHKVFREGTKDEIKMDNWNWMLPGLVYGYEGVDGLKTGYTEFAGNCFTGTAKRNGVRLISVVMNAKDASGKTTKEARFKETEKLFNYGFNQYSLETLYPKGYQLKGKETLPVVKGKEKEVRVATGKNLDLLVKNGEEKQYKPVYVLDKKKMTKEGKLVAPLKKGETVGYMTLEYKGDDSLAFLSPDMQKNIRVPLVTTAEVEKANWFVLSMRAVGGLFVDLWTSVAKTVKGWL
Outline: (§2)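 Enzymes tested for release of D-alanine, measured with D-amino acid oxidase. Compounds assayed at 10 and 100 μg/mL. Substrates: Ac2-L-Lys-D-Ala-D-Ala for the Streptomyces R61 enzyme; UDP-N-acetylmuramyl-L-alanyl-meso-diaminopimeloyl-D-alanyl-D-alanine for the B. stearothermophilus and S. typhimurium enzymes.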

[2] = system: Salmonella enterica subsp. enterica serovar Typhimurium; assay: Inhibition of Salmonella typhimurium DD-carboxypeptidase using UDP-N-acetylmuramyl-L-alanyl-meso-diaminopimeloyl-D-alanyl-D-alanine as substrate at 10 to 100 ug/ml; outline: as §2
[3] = target: D-alanyl-D-alanine carboxypeptidase (Streptomyces sp. R61) (UniProt P15555); assay: Inhibition of Streptomyces R61 DD-carboxypeptidase using Ac2-L-Lys-D-Ala-D-Ala as substrate at 10 to 100 ug/ml; outline: as §2
D-alanyl-D-alanine carboxypeptidase (Streptomyces sp. R61), sequence (P15555 whole entry): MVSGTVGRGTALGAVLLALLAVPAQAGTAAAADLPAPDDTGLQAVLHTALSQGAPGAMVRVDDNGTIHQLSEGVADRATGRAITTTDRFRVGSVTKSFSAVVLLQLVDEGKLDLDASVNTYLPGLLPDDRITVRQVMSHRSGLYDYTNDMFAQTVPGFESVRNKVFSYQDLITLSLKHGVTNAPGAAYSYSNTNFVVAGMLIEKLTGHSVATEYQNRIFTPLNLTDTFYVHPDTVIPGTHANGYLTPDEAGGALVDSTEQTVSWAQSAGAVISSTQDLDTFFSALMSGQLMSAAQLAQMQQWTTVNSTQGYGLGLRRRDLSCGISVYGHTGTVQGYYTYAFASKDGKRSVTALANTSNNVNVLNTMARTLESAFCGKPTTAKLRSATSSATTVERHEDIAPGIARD

With C[C@@H](NC(=O)[C@H](CCCCN1C(=O)c2ccccc2C1=O)NC(=O)CI)C(=O)N[C@H](CCC(=O)O)C(=O)O the MIC (Escherichia coli) was greater than 500 µg/mL, the MIC (Staphylococcus aureus) was 250 µg/mL (≈ 388 µM) and the inhibition [1] was “inactive”. The inhibition [2] was “inactive” and the inhibition [3] was “inactive”.
In the case of COC(=O)CCCCNC(=O)CI, the MIC (Escherichia coli) is reported as 7.5 µg/mL (≈ 25.1 µM), the MIC (Staphylococcus aureus) is reported as 3.7 µg/mL (≈ 12.4 µM) and the inhibition [1] is reported as “inactive”. The inhibition [2] was “inactive” and the inhibition [3] was “inactive”.
In the case of CC(=O)NCCCC[C@H](NC(=O)CI)C(=O)N[C@H](C)C(=O)N[C@H](C)C(=O)O, the MIC (Escherichia coli) is reported as greater than 500 µg/mL, the MIC (Staphylococcus aureus) is reported as greater than 500 µg/mL and the inhibition [1] is reported as “inactive”. The inhibition [2] was “inactive” and the inhibition [3] was “inactive”.
For C[C@@H](NC(=O)[C@@H](C)NC(=O)[C@H](CCCCN)NC(=O)CI)C(=O)O.O=C(O)C(F)(F)F, the MIC (Escherichia coli) was greater than 500 µg/mL, the MIC (Staphylococcus aureus) was greater than 500 µg/mL and the inhibition [1] was “inactive”. The inhibition [2] was “inactive” and the inhibition [3] was “inactive”.
C[C@@H](NC(=O)[C@@H](C)NC(=O)CBr)C(=O)O was tested, and the MIC (Escherichia coli) was greater than 500 µg/mL, the MIC (Staphylococcus aureus) was 500 µg/mL (≈ 1780 µM) and the inhibition [1] was “inactive”. The inhibition [2] was “inactive” and the inhibition [3] was “inactive”.
In the case of C[C@@H](NC(=O)[C@H](CCCCN1C(=O)c2ccccc2C1=O)NC(=O)CI)C(=O)N[C@H](CCC(=O)OC(C)(C)C)C(=O)OC(C)(C)C, the MIC (Escherichia coli) is reported as greater than 500 µg/mL, the MIC (Staphylococcus aureus) is reported as 62 µg/mL (≈ 81.9 µM) and the inhibition [1] is reported as “inactive”. The inhibition [2] was “inactive” and the inhibition [3] was “inactive”.
For C[C@@H](NC(=O)[C@H](CCCCN)NC(=O)CI)C(=O)N[C@H](C)C(=O)OC(C)(C)C.Cc1ccc(S(=O)(=O)O)cc1, the MIC (Escherichia coli) was greater than 500 µg/mL, the MIC (Staphylococcus aureus) was 250 µg/mL and the inhibition [1] was “inactive”. The inhibition [2] was “inactive” and the inhibition [3] was “inactive”.
For O=C(CI)NCC(=O)NCC(=O)OCc1ccccc1, the MIC (Escherichia coli) was 62 µg/mL (≈ 159 µM), the MIC (Staphylococcus aureus) was 0.9 µg/mL (≈ 2.31 µM) and the inhibition [1] was “inactive”. The inhibition [2] was “inactive” and the inhibition [3] was “inactive”.
With O=C(CI)NCCC(=O)OCc1ccccc1 the MIC (Escherichia coli) was 500 µg/mL (≈ 1440 µM), the MIC (Staphylococcus aureus) was 7.5 µg/mL (≈ 21.6 µM) and the inhibition [1] was “inactive”. The inhibition [2] was “inactive” and the inhibition [3] was “inactive”.
In the case of C[C@@H](NC(=O)[C@H](CCCCNC(=O)OC(C)(C)C)NC(=O)CI)C(=O)N[C@H](C)C(=O)OC(C)(C)C, the MIC (Escherichia coli) is reported as 500 µg/mL (≈ 816 µM), the MIC (Staphylococcus aureus) is reported as 250 µg/mL (≈ 408 µM) and the inhibition [1] is reported as “inactive”. For the same molecule, the inhibition [2] was “inactive” and the inhibition [3] was “inactive”.
With O=C(CI)NCCCCCC(=O)OCc1ccccc1 the MIC (Escherichia coli) was 62 µg/mL (≈ 159 µM), the MIC (Staphylococcus aureus) was 3.7 µg/mL (≈ 9.51 µM) and the inhibition [1] was “inactive”. The inhibition [2] was “inactive” and the inhibition [3] was “inactive”.
For C[C@@H](NC(=O)[C@@H](C)NC(=O)[C@H](CCCCN1C(=O)c2ccccc2C1=O)NC(=O)CI)C(=O)O, the MIC (Escherichia coli) was greater than 500 µg/mL, the MIC (Staphylococcus aureus) was 500 µg/mL (≈ 853 µM) and the inhibition [1] was “inactive”. For the same molecule, the inhibition [2] was “inactive” and the inhibition [3] was “inactive”.
With CC(C)(C)OC(=O)CCCCNC(=O)CI the MIC (Escherichia coli) was 500 µg/mL (≈ 1470 µM), the MIC (Staphylococcus aureus) was 7.5 µg/mL (≈ 22 µM) and the inhibition [1] was “inactive”. The inhibition [2] was “inactive” and the inhibition [3] was “inactive”.
C[C@@H](NC(=O)[C@@H](C)NC(=O)CI)C(=O)O was tested, and the MIC (Escherichia coli) was greater than 500 µg/mL, the MIC (Staphylococcus aureus) was 500 µg/mL (≈ 1520 µM) and the inhibition [1] was “inactive”. For the same molecule, the inhibition [2] was “inactive” and the inhibition [3] was “inactive”.
For C[C@@H](NC(=O)CI)C(=O)N[C@H](C)C(=O)OCc1ccccc1, the MIC (Escherichia coli) was greater than 500 µg/mL, the MIC (Staphylococcus aureus) was 7.5 µg/mL (≈ 17.9 µM) and the inhibition [1] was “inactive”. The inhibition [2] was “inactive” and the inhibition [3] was “inactive”.
In the case of O=C(O)CCCCNC(=O)CI, the MIC (Escherichia coli) is reported as 500 µg/mL (≈ 1750 µM), the MIC (Staphylococcus aureus) is reported as 125 µg/mL (≈ 438 µM) and the inhibition [1] is reported as “inactive”. For the same molecule, the inhibition [2] was “inactive” and the inhibition [3] was “inactive”.
C[C@@H](NC(=O)[C@@H](C)NC(=O)[C@@H](N)CCCCNC(=O)CI)C(=O)O.O=C(O)C(F)(F)F was tested, and the MIC (Escherichia coli) was greater than 500 µg/mL, the MIC (Staphylococcus aureus) was 500 µg/mL and the inhibition [1] was “inactive”. The inhibition [2] was “inactive” and the inhibition [3] was “inactive”.
With O=C(O)CCCCNC(=O)[C@H](CCCCN1C(=O)c2ccccc2C1=O)NC(=O)CI the MIC (Escherichia coli) was greater than 500 µg/mL, the MIC (Staphylococcus aureus) was greater than 500 µg/mL and the inhibition [1] was “inactive”. For the same molecule, the inhibition [2] was “inactive” and the inhibition [3] was “inactive”.
For CC(C)(C)OC(=O)CCCCNC(=O)[C@H](CCCCN1C(=O)c2ccccc2C1=O)NC(=O)CI.O, the MIC (Escherichia coli) was greater than 500 µg/mL, the MIC (Staphylococcus aureus) was greater than 500 µg/mL and the inhibition [1] was “inactive”. For the same molecule, the inhibition [2] was “inactive” and the inhibition [3] was “inactive”.
In the case of C[C@@H](NC(=O)[C@H](CCCCN)NC(=O)CI)C(=O)O.O=C(O)C(F)(F)F, the MIC (Escherichia coli) is reported as greater than 500 µg/mL, the MIC (Staphylococcus aureus) is reported as greater than 500 µg/mL and the inhibition [1] is reported as “inactive”. For the same molecule, the inhibition [2] was “inactive” and the inhibition [3] was “inactive”.
With C[C@@H](NC(=O)CI)C(=O)N[C@H](C)C(=O)OC(C)(C)C the MIC (Escherichia coli) was greater than 500 µg/mL, the MIC (Staphylococcus aureus) was 31 µg/mL (≈ 80.7 µM) and the inhibition [1] was “inactive”. The inhibition [2] was “inactive” and the inhibition [3] was “inactive”.
C[C@@H](NC(=O)[C@H](CCCCNC(=O)OC(C)(C)C)NC(=O)CBr)C(=O)N[C@H](C)C(=O)OC(C)(C)C was tested, and the MIC (Escherichia coli) was 500 µg/mL (≈ 884 µM), the MIC (Staphylococcus aureus) was 500 µg/mL (≈ 884 µM) and the inhibition [1] was “inactive”. For the same molecule, the inhibition [2] was “inactive” and the inhibition [3] was “inactive”.
With C[C@@H](NC(=O)[C@H](CCCCNC(=O)OC(C)(C)C)NC(=O)CI)C(=O)OC(C)(C)C the MIC (Escherichia coli) was greater than 500 µg/mL, the MIC (Staphylococcus aureus) was 15 µg/mL (≈ 27.7 µM) and the inhibition [1] was “inactive”. For the same molecule, the inhibition [2] was “inactive” and the inhibition [3] was “inactive”.
For C[C@@H](NC(=O)CI)C(=O)N[C@H](CCC(=O)O)C(=O)O, the MIC (Escherichia coli) was greater than 500 µg/mL, the MIC (Staphylococcus aureus) was 500 µg/mL (≈ 1290 µM) and the inhibition [1] was “inactive”. The inhibition [2] was “inactive” and the inhibition [3] was “inactive”.
In the case of C[C@@H](NC(=O)[C@H](CCCCNC(=O)OC(C)(C)C)NC(=O)CBr)C(=O)OC(C)(C)C, the MIC (Escherichia coli) is reported as greater than 500 µg/mL, the MIC (Staphylococcus aureus) is reported as 62 µg/mL (≈ 125 µM) and the inhibition [1] is reported as “inactive”. The inhibition [2] was “inactive” and the inhibition [3] was “inactive”.
With O=C(CI)NCC(=O)OCc1ccccc1 the MIC (Escherichia coli) was 125 µg/mL (≈ 375 µM), the MIC (Staphylococcus aureus) was 7.5 µg/mL (≈ 22.5 µM) and the inhibition [1] was “inactive”. The inhibition [2] was “inactive” and the inhibition [3] was “inactive”.
In the case of O=C(CI)NCCCCC(=O)OCc1ccccc1, the MIC (Escherichia coli) is reported as 62 µg/mL (≈ 165 µM), the MIC (Staphylococcus aureus) is reported as less than 0.4 µg/mL and the inhibition [1] is reported as “inactive”. For the same molecule, the inhibition [2] was “inactive” and the inhibition [3] was “inactive”.
For C[C@@H](NC(=O)[C@H](CCCCN)NC(=O)CBr)C(=O)O.O=C(O)C(F)(F)F, the MIC (Escherichia coli) was greater than 500 µg/mL, the MIC (Staphylococcus aureus) was greater than 500 µg/mL and the inhibition [1] was “inactive”. The inhibition [2] was “inactive” and the inhibition [3] was “inactive”.
In the case of O=C(CI)NCCCC(=O)OCc1ccccc1, the MIC (Escherichia coli) is reported as 250 µg/mL (≈ 692 µM), the MIC (Staphylococcus aureus) is reported as 7.5 µg/mL (≈ 20.8 µM) and the inhibition [1] is reported as “inactive”. The inhibition [2] was “inactive” and the inhibition [3] was “inactive”.
C[C@@H](NC(=O)[C@@H](C)NC(=O)[C@H](CCCCN)NC(=O)CBr)C(=O)O.O=C(O)C(F)(F)F was tested, and the MIC (Escherichia coli) was greater than 500 µg/mL, the MIC (Staphylococcus aureus) was greater than 500 µg/mL and the inhibition [1] was “inactive”. The inhibition [2] was “inactive” and the inhibition [3] was “inactive”.
CC(=O)NCCCC[C@H](NC(=O)CI)C(=O)N[C@H](C)C(=O)N[C@H](C)C(=O)OC(C)(C)C was tested, and the MIC (Escherichia coli) was greater than 500 µg/mL, the MIC (Staphylococcus aureus) was 500 µg/mL (≈ 902 µM) and the inhibition [1] was “inactive”. For the same molecule, the inhibition [2] was “inactive” and the inhibition [3] was “inactive”.
With C[C@@H](NC(=O)CI)C(=O)OC(C)(C)C the MIC (Escherichia coli) was greater than 500 µg/mL, the MIC (Staphylococcus aureus) was 31 µg/mL (≈ 99 µM) and the inhibition [1] was “inactive”. The inhibition [2] was “inactive” and the inhibition [3] was “inactive”.
